Assay results: ChEMBL document CHEMBL1212764, “Antimicrobial resistance in Haemophilus influenzae respiratory tract isolates in Korea: results of a nationwide acute respiratory infections surveillance” (2010)
In brackets after ≈: the same amount, converted by molar mass.

Assays:
Type in all cases: functional
[1] = tested on: Haemophilus influenzae; test: Antimicrobial activity against Beta-lactamase-negative, ampicillin-resistant Haemophilus influenzae by broth microdilution method
Procedure, shortened: (§1)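 Broth microdilution MIC in freshly prepared Haemophilus test medium per 2008 CLSI guidelines; H. influenzae ATCC 49247 and ATCC 49766 as control strains. Isolates from outpatient nasal aspirates (no prior antibiotics), cultured on blood agar with S. aureus streak and chocolate agar. PBP3 substitutions deduced from ftsI sequencing against the Rd strain; β-lactamase genes (TEM-1, ROB-1) detected by PCR.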

[2] = tested on: Haemophilus influenzae; test: Antimicrobial activity against Beta-lactamase-positive, ampicillin-resistant Haemophilus influenzae by broth microdilution method; procedure, shortened: as §1
[3] = tested on: Haemophilus influenzae; test: Antimicrobial activity against beta-lactamase-negative, ampicillin-sensitive Haemophilus influenzae by broth microdilution method; procedure, shortened: as §1
[4] = tested on: Haemophilus influenzae; test: Antimicrobial activity against Haemophilus influenzae isolate by broth microdilution method; procedure, shortened: as §1
[5] = tested on: Haemophilus influenzae; test: Antimicrobial activity against Beta-lactamase-positive, ampicillin-cluvulanate-resistant Haemophilus influenzae by broth microdilution method; procedure, shortened: as §1
[6] = tested on: Haemophilus influenzae; test: Antimicrobial activity against Beta-lactamase-negative, ampicillin-resistant Haemophilus influenzae with Asp350Asn, Met377Ile, Ala502Val, Asn526Lys substitutions in penicillin-binding protein 3 by broth microdilution method; procedure, shortened: as §1
[7] = tested on: Haemophilus influenzae; test: Antimicrobial activity against Beta-lactamase-negative, ampicillin-resistant Haemophilus influenzae with Ile449Val, Asn526Lys substitutions in penicillin-binding protein 3 by broth microdilution method; procedure, shortened: as §1
[8] = tested on: Haemophilus influenzae; test: Antimicrobial activity against Beta-lactamase-positive, ampicillin-cluvulanate-resistant Haemophilus influenzae with Ile449Val, Asn526Lys substitutions in penicillin-binding protein 3 by broth microdilution method; procedure, shortened: as §1
[9] = tested on: Haemophilus influenzae; test: Antimicrobial activity against Beta-lactamase-positive, ampicillin-cluvulanate-resistant Haemophilus influenzae with Asp350Asn, Ala437Ser substitutions in penicillin-binding protein 3 by broth microdilution method; procedure, shortened: as §1
[10] = tested on: Haemophilus influenzae; test: Antimicrobial activity against Beta-lactamase-negative, ampicillin-resistant Haemophilus influenzae with Asp350Asn, Met377Ile, Gly490Glu, Asn526Lys substitutions in penicillin-binding protein 3 by broth microdilution method; procedure, shortened: as §1
[11] = tested on: Haemophilus influenzae; test: Antimicrobial activity against Beta-lactamase-negative, ampicillin-resistant Haemophilus influenzae with Asp350Asn, Met377Ile, Gly490Glu, Ala502Val, Asn526Lys substitutions in penicillin-binding protein 3 by broth microdilution method; procedure, shortened: as §1
[12] = tested on: Haemophilus influenzae; test: Antimicrobial activity against Beta-lactamase-negative, ampicillin-resistant Haemophilus influenzae with Ser311Pro, Ala502Thr, Asn526Lys substitutions in penicillin-binding protein 3 by broth microdilution method; procedure, shortened: as §1
[13] = tested on: Haemophilus influenzae; test: Antimicrobial activity against Beta-lactamase-positive, ampicillin-cluvulanate-resistant Haemophilus influenzae with Ala368Thr, Ala502Thr, Asn526Lys substitutions in penicillin-binding protein 3 by broth microdilution method; procedure, shortened: as §1
[14] = tested on: Haemophilus influenzae; test: Antimicrobial activity against Beta-lactamase-negative, ampicillin-resistant Haemophilus influenzae with Asp350Asn, Ser357Asp, Met377Ile, Ser385Thr, Leu389Phe, substitutions in penicillin-binding protein 3 by broth microdilution method; procedure, shortened: as §1
[15] = tested on: Haemophilus influenzae; test: Antimicrobial activity against Beta-lactamase-negative, ampicillin-resistant Haemophilus influenzae with Asp350Asn, Ser357Asp, Met377Ile, Ser385Thr, Arg517His substitutions in penicillin-binding protein 3 by broth microdilution method; procedure, shortened: as §1
[16] = tested on: Haemophilus influenzae; test: Antimicrobial activity against Beta-lactamase-positive, ampicillin-cluvulanate-resistant Haemophilus influenzae with Asp350Asn, Met377Ile, Ser385Thr, Asn526Lys substitutions in penicillin-binding protein 3 by broth microdilution method; procedure, shortened: as §1
[17] = tested on: Haemophilus influenzae; test: Antimicrobial activity against Beta-lactamase-negative, ampicillin-resistant Haemophilus influenzae with penicillin-binding protein 3 by broth microdilution method; procedure, shortened: as §1
[18] = tested on: Haemophilus influenzae; test: Antimicrobial activity against Beta-lactamase-positive, ampicillin-cluvulanate-resistant Haemophilus influenzae with Asp350Asn, Met377Ile, Gly490Glu, Ala502Val, Asn526Lys substitutions in penicillin-binding protein 3 by broth microdilution method; procedure, shortened: as §1
[19] = tested on: Haemophilus influenzae; test: Antimicrobial activity against Beta-lactamase-negative, ampicillin-resistant Haemophilus influenzae with Asp350Asn, Ser357Asp, Ser385Thr, Leu389Phe, Ala502Thr, Asn526Lys substitutions in penicillin-binding protein 3 by broth microdilution method; procedure, shortened: as §1
[20] = tested on: Haemophilus influenzae; test: Antimicrobial activity against Beta-lactamase-positive, ampicillin-cluvulanate-resistant Haemophilus influenzae with Asp350Asn, Met377Ile, Ala502Val, Asn526Lys substitutions in penicillin-binding protein 3 by broth microdilution method; procedure, shortened: as §1
[21] = tested on: Haemophilus influenzae; test: Antimicrobial activity against Beta-lactamase-positive, ampicillin-cluvulanate-resistant Haemophilus influenzae with Asp350Asn, Ala502Thr, Asn526Lys substitutions in penicillin-binding protein 3 by broth microdilution method; procedure, shortened: as §1
[22] = tested on: Haemophilus influenzae; test: Antimicrobial activity against Beta-lactamase-negative, ampicillin-resistant Haemophilus influenzae with Ala502Val, Asn526Lys substitutions in penicillin-binding protein 3 by broth microdilution method; procedure, shortened: as §1
[23] = tested on: Haemophilus influenzae; test: Antimicrobial activity against Beta-lactamase-negative, ampicillin-resistant Haemophilus influenzae with Ile449Val, Ala502Thr, Asn526Lys substitutions in penicillin-binding protein 3 by broth microdilution method; procedure, shortened: as §1
[24] = tested on: Haemophilus influenzae; test: Antimicrobial activity against Beta-lactamase-positive, ampicillin-cluvulanate-resistant Haemophilus influenzae with Asp350Asn, Ser357Asp, Met377Ile, Ser385Thr, Arg517His substitutions in penicillin-binding protein 3 by broth microdilution method; procedure, shortened: as §1
[25] = tested on: Haemophilus influenzae; test: Antimicrobial activity against Beta-lactamase-positive, ampicillin-cluvulanate-resistant Haemophilus influenzae with Asp350Asn, Ser357Asp, Ala437Ser, Ala502Thr, Asn526Lys substitutions in penicillin-binding protein 3 by broth microdilution method; procedure, shortened: as §1
[26] = tested on: Haemophilus influenzae; test: Antimicrobial activity against Beta-lactamase-positive, ampicillin-cluvulanate-resistant Haemophilus influenzae with Ala502Val, Asn526Lys substitutions in penicillin-binding protein 3 by broth microdilution method; procedure, shortened: as §1
[27] = tested on: Haemophilus influenzae; test: Antimicrobial activity against Beta-lactamase-positive, ampicillin-cluvulanate-resistant Haemophilus influenzae with Asp350Asn, Met377Ile, Asn526Lys substitutions in penicillin-binding protein 3 by broth microdilution method; procedure, shortened: as §1
[28] = tested on: Haemophilus influenzae; test: Antimicrobial activity against Beta-lactamase-negative, ampicillin-resistant Haemophilus influenzae with Gly490Glu, Asn526Lys substitutions in penicillin-binding protein 3 by broth microdilution method; procedure, shortened: as §1
[29] = tested on: Haemophilus influenzae; test: Antimicrobial activity against Beta-lactamase-negative, ampicillin-resistant Haemophilus influenzae with Asp350Asn, Ser357Asp, Met377Ile, Ser385Thr, Ala502Thr, Asn526Lys substitutions in penicillin-binding protein 3 by broth microdilution method; procedure, shortened: as §1
[30] = tested on: Haemophilus influenzae; test: Antimicrobial activity against Beta-lactamase-negative, ampicillin-resistant Haemophilus influenzae with Asp350Asn, Met377Ile, Asn526Lys substitutions in penicillin-binding protein 3 by broth microdilution method; procedure, shortened: as §1
[31] = Haemophilus influenzae, read-out: MIC

Compound	MIC50 [1] [µg/mL]	MIC90 [1] [µg/mL]	MIC50 [2] [µg/mL]	MIC90 [2] [µg/mL]	MIC50 [3] [µg/mL]	MIC90 [3] [µg/mL]	MIC50 [4] [µg/mL]	MIC90 [4] [µg/mL]	MIC50 [5] [µg/mL]	MIC90 [5] [µg/mL]	MIC [6] [µg/mL]	MIC [7, 31] [µg/mL]	MIC [8] [µg/mL]	MIC [9] [µg/mL]	MIC [10] [µg/mL]	MIC [11] [µg/mL]	MIC [12] [µg/mL]	MIC [13] [µg/mL]	MIC [14] [µg/mL]	MIC [15] [µg/mL]	other results
C[C@H]1COc2c(N3CCN(C)CC3)c(F)cc3c(=O)c(C(=O)O)cn1c23.C[C@H]1COc2c(N3CCN(C)CC3)c(F)cc3c(=O)c(C(=O)O)cn1c23.O [LEVOFLOXACIN]	0.016	0.016	0.016	0.031	0.016	0.031	0.016	0.031	0.016	0.031											
CC1(C)S[C@@H]2[C@H](NC(=O)[C@H](N)c3ccccc3)C(=O)N2[C@H]1C(=O)O [AMPICILLIN]	2 (≈ 5.72 µM)	8 (≈ 22.9 µM)	128 (≈ 366 µM)	256 (≈ 733 µM)	1 (≈ 2.86 µM)	1 (≈ 2.86 µM)	16 (≈ 45.8 µM)	256 (≈ 733 µM)	256 (≈ 733 µM)	> 512	2.2 (≈ 6.3 µM)	2.7 (≈ 7.73 µM)	512 (≈ 1470 µM)	512 (≈ 1470 µM)	4 (≈ 11.4 µM)	2.2 (≈ 6.3 µM)	2.8 (≈ 8.01 µM)	208 (≈ 595 µM)	5.3 (≈ 15.2 µM)	2 (≈ 5.72 µM)	MIC [7]: 2.7 µg/mL (≈ 7.73 µM); MIC [16]: 288 µg/mL (≈ 824 µM); MIC [17]: 2 µg/mL (≈ 5.72 µM); MIC [18]: 230 µg/mL (≈ 658 µM); MIC [19]: 2.8 µg/mL (≈ 8.01 µM); MIC [20]: 230 µg/mL (≈ 658 µM); MIC [21]: 208 µg/mL (≈ 595 µM); MIC [22]: 2.2 µg/mL (≈ 6.3 µM); MIC [23]: 2.8 µg/mL (≈ 8.01 µM); MIC [24]: 192 µg/mL (≈ 549 µM); MIC [25]: 208 µg/mL (≈ 595 µM); MIC [26]: 230 µg/mL (≈ 658 µM); MIC [27]: 288 µg/mL (≈ 824 µM); MIC [28]: 4 µg/mL (≈ 11.4 µM); MIC [29]: 2.8 µg/mL (≈ 8.01 µM); MIC [30]: 4 µg/mL (≈ 11.4 µM)
CC[C@H]1OC(=O)[C@H](C)[C@@H](O[C@H]2C[C@@](C)(OC)[C@@H](O)[C@H](C)O2)[C@H](C)[C@@H](O[C@@H]2O[C@H](C)C[C@H](N(C)C)[C@H]2O)[C@](C)(OC)C[C@@H](C)C(=O)[C@H](C)[C@@H](O)[C@]1(C)O [CLARITHROMYCIN]	8 (≈ 10.7 µM)	32 (≈ 42.8 µM)	8 (≈ 10.7 µM)	16 (≈ 21.4 µM)	8 (≈ 10.7 µM)	16 (≈ 21.4 µM)	8 (≈ 10.7 µM)	16 (≈ 21.4 µM)	8 (≈ 10.7 µM)	16 (≈ 21.4 µM)											
CO/N=C(\C(=O)N[C@@H]1C(=O)N2C(C(=O)O)=C(COC(N)=O)CS[C@H]12)c1ccco1 [CEFUROXIME]	8 (≈ 18.9 µM)	16 (≈ 37.7 µM)	2 (≈ 4.71 µM)	8 (≈ 18.9 µM)	2 (≈ 4.71 µM)	8 (≈ 18.9 µM)	2 (≈ 4.71 µM)	8 (≈ 18.9 µM)	8 (≈ 18.9 µM)	32 (≈ 75.4 µM)	6 (≈ 14.1 µM)	8 (≈ 18.9 µM)	4 (≈ 9.43 µM)	4 (≈ 9.43 µM)	9.3 (≈ 21.9 µM)	6 (≈ 14.1 µM)	11.4 (≈ 26.9 µM)	6.5 (≈ 15.3 µM)	13.3 (≈ 31.3 µM)	13.3 (≈ 31.3 µM)	MIC [16]: 2 µg/mL (≈ 4.71 µM); MIC [17]: 2 µg/mL (≈ 4.71 µM); MIC [18]: 11.4 µg/mL (≈ 26.9 µM); MIC [19]: 11.4 µg/mL (≈ 26.9 µM); MIC [20]: 11.4 µg/mL (≈ 26.9 µM); MIC [21]: 6.5 µg/mL (≈ 15.3 µM); MIC [22]: 6 µg/mL (≈ 14.1 µM); MIC [23]: 11.4 µg/mL (≈ 26.9 µM); MIC [24]: 32 µg/mL (≈ 75.4 µM); MIC [25]: 6.5 µg/mL (≈ 15.3 µM); MIC [26]: 11.4 µg/mL (≈ 26.9 µM); MIC [27]: 2 µg/mL (≈ 4.71 µM); MIC [28]: 9.3 µg/mL (≈ 21.9 µM); MIC [29]: 11.4 µg/mL (≈ 26.9 µM); MIC [30]: 9.3 µg/mL (≈ 21.9 µM)
N[C@@H](C(=O)N[C@@H]1C(=O)N2C(C(=O)O)=C(Cl)CS[C@H]12)c1ccccc1 [CEFACLOR ANHYDROUS]	8 (≈ 21.8 µM)	32 (≈ 87 µM)	8 (≈ 21.8 µM)	32 (≈ 87 µM)	8 (≈ 21.8 µM)	16 (≈ 43.5 µM)	8 (≈ 21.8 µM)	32 (≈ 87 µM)	8 (≈ 21.8 µM)	64 (≈ 174 µM)											
O=C(N[C@H](CO)[C@H](O)c1ccc([N+](=O)[O-])cc1)C(Cl)Cl [CHLORAMPHENICOL]	0.5 (≈ 1.55 µM)	1 (≈ 3.09 µM)	0.5 (≈ 1.55 µM)	8 (≈ 24.8 µM)	0.5 (≈ 1.55 µM)	0.5 (≈ 1.55 µM)	0.5 (≈ 1.55 µM)	1 (≈ 3.09 µM)	0.5 (≈ 1.55 µM)	8 (≈ 24.8 µM)											
